Shown are actives, neighbours in structure and some others; about 3% of the full set was active somewhere.
TRPC6 inhibitor: inhibitors of mouse TRPC6 channel; Q61143; HEK293-TRPC6, membrane potential dye, ACh-evoked depolarization; active compounds read low; B-score at 10 µM; 310,000 tested, 1.1% active; AID 2553;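 active = B-score under library mean minus 3 SD, initial fluorescence not abnormally high, positive integrated signal ratio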;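 note: B-score derived from integrated fluorescence ratio over the kinetic read; more negative B-score means stronger inhibition of depolarization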
TRPC4 PAM: allosteric potentiators of mouse TRPC4 channel. Q9QUQ5. HEK293 TRPC4beta/mu-opioid, DAMGO EC20, Fluo-4 Ca2+ flux; active compounds read high. B-score at 10 µM. 310,000 tested, 0.42% active;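 active = B-score of calcium response area above 5 SD of library B-scores, with initial fluorescence ratio within 5 SD of library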;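 note: B-score of integrated fluorescence ratio over time as area under calcium response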
Kir21 block: blocks the mouse Kir2.1 inward-rectifier potassium channel; P35561; HEK293-Kir2.1, FluxOR thallium flux fluorescence; active compounds read low; B-score at 10 µM; 310,000 tested, 0.85% active;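 active = fluorescence ratio B-score at or below minus 3 SD of library scores, with starting-brightness B-score within 2 SD, cut at about -4.2 in these data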;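 note: channel flux triggered by added potassium and thallium sulfate stimulus; B-score of peak minus minimum fluorescence over baseline after thallium stimulus; more negative B-score means stronger Kir2.1 block with less thallium influx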
Target sequence (P35561 whole entry, looked up): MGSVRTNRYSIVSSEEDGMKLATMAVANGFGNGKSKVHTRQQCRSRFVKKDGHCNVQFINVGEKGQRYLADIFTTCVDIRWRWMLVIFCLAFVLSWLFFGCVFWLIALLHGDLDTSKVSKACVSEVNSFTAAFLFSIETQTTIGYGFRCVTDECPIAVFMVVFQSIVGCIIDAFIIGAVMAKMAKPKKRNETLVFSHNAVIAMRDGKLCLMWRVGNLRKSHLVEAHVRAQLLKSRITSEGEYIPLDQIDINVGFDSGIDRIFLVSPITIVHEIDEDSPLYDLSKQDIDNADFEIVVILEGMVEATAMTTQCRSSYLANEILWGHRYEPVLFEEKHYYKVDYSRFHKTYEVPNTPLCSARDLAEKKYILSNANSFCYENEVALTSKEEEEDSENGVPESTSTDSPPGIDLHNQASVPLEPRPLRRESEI
TRPC6 act: mouse TRPC6 channel activation | B-score at 10 µM | HEK293-TRPC6 membrane potential dye fluorescence; active compounds read high | AID 2550 | 310,000 tested, 0.13% active;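 active = B-score of the integrated fluorescence ratio above library mean plus 3 SD, and starting fluorescence ratio within library mean plus 5 SD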;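 note: higher score means more depolarization so channel activation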
TRPC4 act: TRPC4 (mouse) channel activation; Q9QUQ5; HEK293 TRPC4beta/mu-opioid, Fluo4 calcium fluorescence; active compounds read high; B-score at 10 µM; 310,000 tested, 0.49% active;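 active = B-score above 5 SD of library B-scores, and initial fluorescence ratio not above library mean plus 5 SD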;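 note: positive B-score marks a calcium rise read as TRPC4 activation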
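Assay system: HEK293 stable line with TRPC4beta plus mu-opioid receptor; schedule: 45 min room-temperature Fluo4 loading, 110 s read; technique: kinetic Fluo4 calcium fluorescence; evaluation: integrated baseline-normalised fluorescence ratio, converted to per-well B score; controls: buffer (low) and maximal DAMGO (high)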
TRPC4 inh: inhibitors of mouse TRPC4 channel; HEK293 TRPC4beta/mu-opioid, DAMGO-evoked Fluo4 calcium flux; active compounds read low; B-score at 10 µM; 300,000 tested, 0.39% active;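 active = B-score over 3 SD under the library average, no early fluorescence shift, positive overall ratio signal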
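Assay system: TRPC4beta/mu-opioid receptor HEK293 cell line; compound dosing: single concentration per test compound; detection: Fluo4 Ca2+ flux fluorescence; evaluation: per-well B score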
TRPC4 sel inh 2: second check of whether TRPC6 inhibitors also affect mouse TRPC4; shares compounds with TRPC6 inhibitor; HEK293 TRPC4/MOR, membrane potential dye fluorescence; channel activated by saturating DAMGO dose; inhibition, % at 10 µM; 920 tested, 42% active;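 active = compounds whose fluorescence signal differed from control wells by over 3 SD, either direction, in both duplicate plates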
TRPC4 spec: mouse TRPC4 off-target activity of TRPC6 inhibitors; shares compounds with TRPC6 inhibitor; HEK293 TRPC4/mu-opioid, membrane potential fluorescence; activity change, negative = inhibition, % at 10 µM; 920 tested, 61% active; AID 2777;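 active = rise or fall in signal beyond 3 SD of buffer-only wells in both replicate plates, either sign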;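 note: integrated kinetic ratio of fluorescence range over baseline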
HEK293 MPD ctr 2-1: second counter-screen for TRPC6 inhibitors: parental HEK293 cells | shares compounds with TRPC6 inhibitor | parental HEK293 membrane potential dye fluorescence; maximal acetylcholine challenge after compound addition | signal change vs control, % at 10 µM | 920 tested, 31% active;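 active = membrane potential signal moving either way by over 3 SD of the maximum-effect control, in both duplicate plates, meaning non-specific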
HEK293 MPD ctr-1: checks TRPC6 inhibitor effects in parental HEK293 cells; shares compounds with TRPC6 inhibitor; parental HEK293 membrane potential dye fluorescence; membrane potential signal change, % at 10 µM; 920 tested, 60% active; AID 2780;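 active = membrane potential signal shifting up or down by more than 3 SD of buffer-only wells, on both duplicate plates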
HEK293 MPD ctr-2: parental HEK293 nonspecific activity of TRPC6 modulators. shares compounds with TRPC6 inhibitor. membrane potential dye fluorescence. membrane potential signal change, % at 10 µM. 2,400 tested, 51% active;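 active = membrane potential signal moves up or down beyond 5 SD from buffer-only wells, on both duplicate plates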
HEK293 MPD ctr 2-2: parental HEK293 nonspecific activity of TRPC6 modulators, second screen | AID 488926 | shares compounds with TRPC6 inhibitor | 2,400 tested, 14% active | membrane potential dye fluorescence; after compound, maximal acetylcholine stimulation | inhibition, % at 10 µM;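 active = membrane potential signal drops by more than 5 SD from the mean control signal, in both duplicate plates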;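 note: plate controls were acetylcholine ECmax control wells for no effect and buffer only wells for full effect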
TRPC4/MOR mod: tests whether TRPC6 modulators also affect mouse TRPC4 | shares compounds with TRPC6 inhibitor | HEK293 TRPC4/mu-opioid, membrane potential fluorescence | percent change from control (negative = decrease, positive = increase), % at 10 µM | 2,400 tested, 69% active | AID 488927;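 active = membrane potential signal moved up or down beyond 5 SD of buffer control wells, in both duplicate plates, actives on both sides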;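 note: plate controls were assay buffer wells for no effect and DAMGO maximal-effect wells for full effect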
TRPC4 ctr inh 2: second check of whether TRPC6 modulators also affect mouse TRPC4 | 2,400 tested, 55% active | AID 488928 | HEK293 TRPC4/mu-opioid, membrane potential dye fluorescence; stimulated with maximal-effect DAMGO | shares compounds with TRPC6 inhibitor | inhibition, % at 10 µM;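 active = drop in membrane potential signal beyond 5 SD of the control wells in both duplicate plates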;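 note: TRPC4 counter screen for TRPC6 hits run under conditions tuned for TRPC6 not TRPC4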
TRPC6 block conf: mouse TRPC6 inhibitor confirmation | shares compounds with TRPC6 inhibitor | HEK293-TRPC6, membrane potential dye, ACh-evoked depolarization | inhibition, % at 10 µM | 3,300 tested, 43% active;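 active = fluorescence ratio falls more than 5 SD below the full-stimulation control mean, in both duplicate runs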;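 note: integrated fluorescence ratio of peak minus minimum over baseline after agonist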
TRPC6 act confirm: mouse TRPC6 activator confirmation | shares compounds with TRPC6 inhibitor | HEK293-TRPC6 membrane potential dye fluorescence, FDSS | activation, % at 10 µM | 2,800 tested, 11% active;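 active = ratio signal rise beyond 5 SD above unstimulated control wells' mean, seen in both duplicate runs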;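 note: plate controls were buffer EC0 wells for no effect and acetylcholine ECmax response for full effect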
Starred values were filed as active, the others as inactive; i = inactive; . = not tested or not shown.

SMILES | TRPC6 inhibitor | TRPC4 PAM | Kir21 block | TRPC6 act | TRPC4 act | TRPC4 inh | HEK293 MPD ctr-2 | HEK293 MPD ctr 2-2 | TRPC4/MOR mod | TRPC4 ctr inh 2 | TRPC6 block conf | TRPC6 act confirm | others
Cc1ccc(S(=O)(=O)N2CCCCC2)cc1NC(=O)COC(=O)C1=COCCO1 | i | i | 0.91 | i | i | i | . | . | . | . | . | .
COc1cc2nc(N3CCN(c4cc(C)ccc4C)CC3)nc(N)c2cc1OC | i | i | -1.6 | i | i | i | . | . | . | . | . | .
CCOC(=O)CNC(=O)Cn1cnc2c(nnn2-c2ccc(OC)cc2)c1=O | -9.5* | i | -1.1 | i | i | i | . | . | . | . | i | i | TRPC4 sel inh 2=i;TRPC4 spec=i;HEK293 MPD ctr 2-1=i;HEK293 MPD ctr-1=i
CN(c1nc2ccccc2[nH]c1=O)C1CCCCC1 | i | i | -0.37 | i | i | i | . | . | . | . | . | .
Cc1c(O)c(CN2CCCCC2)cc2c3c(c(=O)oc12)CCC3 | -10* | i | -0.65 | i | i | i | -243%* | i | -39%* | i | 44%* | i
O=C(CCS(=O)(=O)c1ccccc1)NC1CCCCC1 | i | i | 1.7 | i | i | i | . | . | . | . | . | .
COc1ccc(Nc2cc(C)nc3ccccc23)cc1 | -5.1* | i | -4 | i | i | -6* | -132%* | i | -21%* | 48%* | i | i
Cc1n[nH]c(C)c1CNCc1c(C(=O)N2CCCCCCC2)nc2ccc(Cl)cn12 | i | i | 0.92 | i | i | i | . | . | . | . | . | .
Cn1c2ccc(F)cc2c2nnc(SCCN3CCCCC3)nc21 | -7.4* | i | 0.04 | i | i | i | . | . | . | . | i | i | TRPC4 sel inh 2=76%*;TRPC4 spec=-13%*;HEK293 MPD ctr 2-1=16%*;HEK293 MPD ctr-1=-204%*
CCOc1cccc2sc(N(CCCN(C)C)C(=O)c3ccc(S(=O)(=O)N(C)CC4CCCO4)cc3)nc12 (stereo not drawn) | -7.4* | i | -0.36 | i | i | i | . | . | . | . | i | i | TRPC4 sel inh 2=48%*;TRPC4 spec=-14%*;HEK293 MPD ctr 2-1=i;HEK293 MPD ctr-1=i
CCOC(=O)C1CCCN(CCc2ccccc2)C1 (stereo not drawn) | i | i | 0.78 | i | i | i | . | . | . | . | . | .
CCOC(=O)N1CCC(NC(=O)CSCc2nc(-c3ccccc3Cl)oc2C)CC1 | i | i | 0.1 | i | i | i | . | . | . | . | . | .
OCCN1CCN(c2ncnc3sc(-c4ccccc4)cc23)CC1 | -6.2* | i | -0.53 | i | i | i | i | i | -9.5%* | 36%* | i | i
COc1ccc(OCC(=O)Nc2c3c(nn2-c2ccc(OC)cc2)CS(=O)(=O)C3)cc1 | i | i | 0.17 | i | i | i | . | . | . | . | . | .
Cn1c(SC/C=C/c2ccccc2)nnc1-c1cccs1 | i | i | -1.2 | i | i | i | . | . | . | . | . | .
Cc1ccc(CNCCC2=CCCCC2)cc1 | -7.1* | i | -6.9* | i | i | i | . | . | . | . | i | i | TRPC4 sel inh 2=i;TRPC4 spec=i;HEK293 MPD ctr 2-1=i;HEK293 MPD ctr-1=i
CCN(CC)CCCNC(=O)c1cc2c(=O)n(C)c3ccccc3c2n1C | i | i | 0.03 | i | i | i | . | . | . | . | . | .
Cc1cc(C(=O)N/N=C2\CC(=O)c3ccccc32)c(C)n1-c1ccccc1 | i | i | -0.74 | i | i | i | . | . | . | . | . | .
COc1ccccc1-n1cc(CN2CCN(C3CCCC3)C(CCO)C2)cn1 (stereo not drawn) | -5.2* | i | 0.3 | i | i | i | i | i | 10%* | i | 36%* | .
Cc1ccccc1NC(=O)CN1CCC(C(=O)c2ccc3c(c2)OCCO3)CC1 | -5.5* | i | 1.1 | i | i | i | i | i | i | i | i | i
Cc1ccc(OCC(=O)NCCNC(=O)c2cccnc2)cc1C | i | i | -1 | i | i | i | . | . | . | . | . | .
Fc1cccc(Cc2noc(CN3CCCN(C4Cc5ccccc5C4)CC3)n2)c1 | -5.1* | i | -0.69 | i | i | i | 202%* | i | 28%* | 70%* | 46%* | .
O=C(c1ccc(Cl)cc1[N+](=O)[O-])N(Cc1ccccc1)Cc1ccccc1 | i | i | -0.58 | i | i | i | . | . | . | . | . | .
CCNCCC(=O)N1c2ccccc2Sc2ccc(C(F)(F)F)cc21 | -6.1* | i | -0.59 | i | i | i | i | 94%* | 9.0%* | 42%* | 84%* | .
Cc1ccc(-c2cc3cccc[n+]3cc2-c2ccc(C)cc2)cc1 | -5.8* | i | -12* | i | i | i | -134%* | i | -20%* | 29%* | 60%* | i
Cn1c(-c2c(N)n(C3CCCC3)c3nc4ccccc4nc23)nc2ccccc21 | i | i | 2.9 | i | i | i | . | . | . | . | . | .

Screening results (PubChem)
